Measured values from ChEMBL document CHEMBL3600364, “Modification of N-(6-(2-methoxy-3-(4-fluorophenylsulfonamido)pyridin-5-yl)-[1,2,4]triazolo[1,5-a]pyridin-2-yl)acetamide as PI3Ks inhibitor by replacement of the acetamide group with alkylurea” (Bioorg Med Chem, 2015).

Assays:
HCT-116 [1] = assay: Cytotoxicity against human HCT116 cells after 72 hrs by MTT assay; format: functional, cell-based; details: HCT-116, 72 h
Outline: (§1)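 Cells (1500–4000/well) were plated for 24 h, then exposed to serial concentrations for 72 h at 1% DMSO final. MTT was added for 4 h, formazan dissolved in DMSO, and OD read at 490 nm. IC50 (μM) came from three experiments run in triplicate.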

MCF7 = assay: Cytotoxicity against human MCF7 cells after 72 hrs by MTT assay; format: functional, cell-based; details: MCF7, 72 h; outline: as §1
U-87 MG = assay: Cytotoxicity against human U87MG cells after 72 hrs by MTT assay; format: functional, cell-based, U-87MG ATCC; outline: as §1
A549 = assay: Cytotoxicity against human A549 cells after 72 hrs by MTT assay; format: functional, cell-based; details: A549, 72 h; outline: as §1
[2] = Acute toxicity in po dosed mouse; format: organism-based; details: in vivo
Outline: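 Mouse acute oral toxicity (20.1 ± 1.9 g) by up-and-down procedure per OECD guideline 425. Compound dissolved in NMP, diluted with PEG400 and H2O (NMP/PEG400/H2O 1:8:1 v/v), given orally. Starting dose 50 mg/kg or 100 mg/kg depending on compound, slope factor sigma 0.12. Dosing stopped per AOT425StatPgm stopping rules.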

[3] = Ratio of compound LD50 to compound B LD50 for po dosed mouse; format: ADME, organism-based; details: in vivo
[4] = target: T1, Phosphatidylinositol 4,5-bisphosphate 3-kinase catalytic subunit alpha isoform (Homo sapiens, UniProt P42336); assay: Inhibition of PI3Kalpha (unknown origin) assessed as reduction of ATP level after 40 mins by luciferase based luminescence assay
[5] = target: T2, Phosphatidylinositol 4,5-bisphosphate 3-kinase catalytic subunit delta isoform (Homo sapiens, UniProt O00329); assay: Inhibition of PI3Kdelta (unknown origin) assessed as reduction of ATP level after 40 mins by luciferase based luminescence assay
T2 sequence (O00329 whole entry): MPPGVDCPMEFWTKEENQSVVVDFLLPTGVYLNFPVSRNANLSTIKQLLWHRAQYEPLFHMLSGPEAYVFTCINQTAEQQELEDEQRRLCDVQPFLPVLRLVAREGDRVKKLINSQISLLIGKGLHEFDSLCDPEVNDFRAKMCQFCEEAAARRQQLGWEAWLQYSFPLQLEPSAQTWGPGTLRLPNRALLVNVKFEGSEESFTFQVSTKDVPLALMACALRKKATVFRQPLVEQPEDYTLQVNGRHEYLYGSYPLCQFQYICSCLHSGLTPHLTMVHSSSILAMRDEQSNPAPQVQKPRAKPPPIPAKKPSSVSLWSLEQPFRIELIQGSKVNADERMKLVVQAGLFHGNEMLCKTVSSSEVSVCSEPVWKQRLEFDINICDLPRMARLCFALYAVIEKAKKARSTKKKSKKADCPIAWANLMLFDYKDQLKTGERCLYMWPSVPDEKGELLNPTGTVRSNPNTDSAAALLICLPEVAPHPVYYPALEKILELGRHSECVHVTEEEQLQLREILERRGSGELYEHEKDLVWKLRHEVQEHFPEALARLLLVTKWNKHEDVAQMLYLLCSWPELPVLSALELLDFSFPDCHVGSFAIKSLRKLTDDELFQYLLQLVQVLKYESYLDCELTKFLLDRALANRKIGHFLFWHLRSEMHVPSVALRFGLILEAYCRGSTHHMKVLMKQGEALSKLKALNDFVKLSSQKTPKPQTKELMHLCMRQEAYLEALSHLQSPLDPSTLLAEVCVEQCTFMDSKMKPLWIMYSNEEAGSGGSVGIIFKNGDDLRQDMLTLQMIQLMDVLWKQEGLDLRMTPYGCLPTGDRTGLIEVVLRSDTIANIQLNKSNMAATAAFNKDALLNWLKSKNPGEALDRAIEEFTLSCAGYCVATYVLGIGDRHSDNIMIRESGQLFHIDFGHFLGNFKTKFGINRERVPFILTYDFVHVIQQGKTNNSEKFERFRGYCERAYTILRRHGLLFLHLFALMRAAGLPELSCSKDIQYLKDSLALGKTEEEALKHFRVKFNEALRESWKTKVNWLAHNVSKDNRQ
Outline: (§2)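 Each enzyme was tested separately: PI3Kα (p110α/p85α), β (p110β/p85α), γ (p110γ/PIK3R5), δ (p110δ/p85α) or mTOR, with L-α-phosphatidylinositol substrate. […] was measured by luciferase luminescence. Inhibition was normalized to no-compound and no-enzyme controls, and IC50 obtained from dose-response fits.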

[6] = target: Serine/threonine-protein kinase mTOR (Homo sapiens, UniProt P42345); assay: Inhibition of mTOR (unknown origin) assessed as reduction of ATP level after 40 mins by luciferase based luminescence assay; outline: as §2
[7] = target: T1, Phosphatidylinositol 4,5-bisphosphate 3-kinase catalytic subunit alpha isoform; assay: Ratio of BEZ235 IC50 to compound IC50 for PI3Kalpha (unknown origin) assessed as reduction of ATP level after 40 mins by luciferase based luminescence assay
CCRF S-180 [8] = assay: Antitumor activity against mouse S180 cells xenografted in mouse assessed as inhibition of tumor growth at 5 mg/kg, po […] for 8 days relative to control; format: functional; details: CCRF S-180, po, 192 h, read-out: GI
Outline: (§3)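 Mice (20.3 ± 1.6 g) were given 3×10^6 S180 cells subcutaneously in the flank and randomized the next day into groups of 8. Dosing was oral, once daily for 8 days, in NMP/PEG400/H₂O (1:6:3), with a solvent-only group as control. Body weight was recorded daily. On day 9, tumors were excised and weighed, and tumor-weight inhibitory ratio was calculated.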

CCRF S-180 [9] = assay: Antitumor activity against mouse S180 cells xenografted in mouse assessed as inhibition of tumor growth at 10 mg/kg, po […] for 8 days relative to control; format: functional; details: CCRF S-180, po, 192 h, read-out: GI; outline: as §3
CCRF S-180 [10] = assay: Antitumor activity against mouse S180 cells xenografted in mouse assessed as inhibition of tumor growth at 30 mg/kg, po […] for 8 days relative to control; format: functional; details: CCRF S-180, po, 192 h, read-out: GI; outline: as §3
Mus musculus = assay: Toxicity in mouse S180 cells xenografted in mouse assessed as change in body weight at 5 to 30 mg/kg, po qd for 8 days; format: organism-based, CCRF S-180; details: in vivo, 192 h; outline: as §3
HCT-116 [11] = assay: Ratio of BEZ235 IC50 to compound IC50 for human HCT116 cells; format: functional

T1 sequence (P42336 whole entry, canonical isoform): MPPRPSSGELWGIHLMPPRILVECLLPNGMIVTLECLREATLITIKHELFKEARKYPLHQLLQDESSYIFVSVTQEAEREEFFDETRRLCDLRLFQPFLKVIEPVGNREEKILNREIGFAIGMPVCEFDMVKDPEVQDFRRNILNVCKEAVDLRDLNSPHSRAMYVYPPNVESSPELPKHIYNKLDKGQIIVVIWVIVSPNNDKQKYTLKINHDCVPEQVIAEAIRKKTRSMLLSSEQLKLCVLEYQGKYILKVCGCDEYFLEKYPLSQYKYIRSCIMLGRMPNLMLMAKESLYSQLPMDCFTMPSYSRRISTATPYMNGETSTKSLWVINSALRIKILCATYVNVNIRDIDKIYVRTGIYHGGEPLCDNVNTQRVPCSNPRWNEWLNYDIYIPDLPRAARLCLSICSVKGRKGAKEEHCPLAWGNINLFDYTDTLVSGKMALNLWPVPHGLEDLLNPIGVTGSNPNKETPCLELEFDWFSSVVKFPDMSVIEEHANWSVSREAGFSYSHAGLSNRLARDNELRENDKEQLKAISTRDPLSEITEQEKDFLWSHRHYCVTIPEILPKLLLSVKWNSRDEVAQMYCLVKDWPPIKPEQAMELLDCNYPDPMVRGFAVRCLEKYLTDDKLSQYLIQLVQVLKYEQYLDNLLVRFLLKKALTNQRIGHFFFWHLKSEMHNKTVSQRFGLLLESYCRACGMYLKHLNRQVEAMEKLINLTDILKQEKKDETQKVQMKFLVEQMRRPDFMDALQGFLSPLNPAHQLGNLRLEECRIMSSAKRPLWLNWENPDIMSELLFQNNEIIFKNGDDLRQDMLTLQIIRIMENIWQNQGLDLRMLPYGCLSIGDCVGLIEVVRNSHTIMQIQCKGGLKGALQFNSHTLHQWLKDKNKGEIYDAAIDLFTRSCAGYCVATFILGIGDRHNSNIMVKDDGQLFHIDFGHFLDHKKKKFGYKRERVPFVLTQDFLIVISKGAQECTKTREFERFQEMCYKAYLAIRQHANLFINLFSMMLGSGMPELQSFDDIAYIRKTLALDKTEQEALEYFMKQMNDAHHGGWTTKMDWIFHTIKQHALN

Row | Structure (SMILES) | IC50 (HCT-116 [1]) [nM] | IC50 (MCF7) [nM] | IC50 (U-87 MG) [nM] | IC50 (A549) [nM] | also measured
1 | COc1ncc(-c2ccc3nc(NC(=O)NCCN4CCOCC4)nn3c2)cc1NS(=O)(=O)c1ccc(F)cc1 | 130 | 210 | 560 | 420 | 
2 | CCN(CC)CCNC(=O)Nc1nc2ccc(-c3cnc(OC)c(NS(=O)(=O)c4ccc(Cl)cc4)c3)cn2n1 | 120 | 680 | 760 | 680 | 
3 | COc1ncc(-c2ccc3nc(NC(=O)NCCN4CCCCC4)nn3c2)cc1NS(=O)(=O)c1ccc(F)cc1 | 150 | 200 | 1080 | 610 | 
4 | Cn1c(=O)n(-c2ccc(C(C)(C)C#N)cc2)c2c3cc(-c4cnc5ccccc5c4)ccc3ncc21 [DACTOLISIB] | 290 | 260 | 770 | 280 | 
5 | COc1ncc(-c2ccc3nc(NC(=O)NCC(=O)N4CCCCC4)nn3c2)cc1NS(=O)(=O)c1ccc(F)cc1 | 130 | 570 | 740 | 2060 | 
6 | CCCNC(=O)Nc1nc2ccc(-c3cnc(OC)c(NS(=O)(=O)c4ccc(F)cc4)c3)cn2n1 | 150 | 360 | 420 | 220 | LD50 [2]: 156 mg/kg; selectivity ratio [3]: 5
7 | CCN(CC)CCNC(=O)Nc1nc2ccc(-c3cnc(OC)c(NS(=O)(=O)c4ccc(F)cc4)c3)cn2n1 | 180 | 370 | 720 | 760 | IC50 [4]: 14 nM; IC50 [5]: 12 nM; IC50 [6]: 123 nM; Ratio IC50 [7]: 3; LD50 [2]: 513 mg/kg; selectivity ratio [3]: 18; inhibition in vivo at 5 mg/kg (CCRF S-180 [8]): 37.3%; inhibition in vivo at 10 mg/kg (CCRF S-180 [9]): 49%; inhibition in vivo at 30 mg/kg (CCRF S-180 [10]): 53.6%; Activity (Mus musculus): Non-toxic
8 | CNC(=O)Nc1nc2ccc(-c3cnc(OC)c(NS(=O)(=O)c4ccc(F)cc4)c3)cn2n1 | 180 | 250 | 640 | 230 | 
9 | CCN(CC)CCNC(=O)Nc1nc2ccc(-c3cnc(OC)c(NS(=O)(=O)c4ccc(C)cc4)c3)cn2n1 | 170 | 410 | 670 | 730 | 
10 | COc1ncc(-c2ccc3nc(NC(=O)NC4CC4)nn3c2)cc1NS(=O)(=O)c1ccc(F)cc1 | 90 | 300 | 540 | 210 | Ratio IC50 (HCT-116 [11]): 3; IC50 [4]: 7 nM; IC50 [5]: 16 nM; IC50 [6]: 275 nM; Ratio IC50 [7]: 8; LD50 [2]: 118 mg/kg; selectivity ratio [3]: 4
11 | CCN(CC)CCNC(=O)Nc1nc2ccc(-c3cnc(OC)c(NS(=O)(=O)c4ccc(F)cc4F)c3)cn2n1 | 140 | 740 | 1060 | 980 | 
12 | COc1ncc(-c2ccc3nc(NC(=O)NCCN4CCN(C)CC4)nn3c2)cc1NS(=O)(=O)c1ccc(F)cc1 | 260 | 500 | 760 | 1050 | 
13 | COc1ncc(-c2ccc3nc(NC(=O)N4CCCC4)nn3c2)cc1NS(=O)(=O)c1ccc(F)cc1 | 1290 | 1660 | 1690 | 3570 | 
14 | COc1ncc(-c2ccc3nc(NC(=O)N(C)C)nn3c2)cc1NS(=O)(=O)c1ccc(F)cc1 | 760 | 1560 | 1780 | 1190 | 
15 | COc1ncc(-c2ccc3nc(NC(C)=O)nn3c2)cc1NS(=O)(=O)c1ccc(F)cc1 |  |  |  |  | LD50 [2]: 28 mg/kg
16 | COc1ncc(-c2ccc3nc(NC(=O)NCC(=O)N4CCCC4)nn3c2)cc1NS(=O)(=O)c1ccc(F)cc1 | 140 | 2130 | 1000 | 2190 | 
17 | COc1ncc(-c2ccc3nc(NC(=O)NCCN(C)C)nn3c2)cc1NS(=O)(=O)c1ccc(F)cc1 | 220 | 560 | 980 | 800 | 
18 | COc1ncc(-c2ccc3nc(NC(=O)NCC(=O)N4CCOCC4)nn3c2)cc1NS(=O)(=O)c1ccc(F)cc1 | 490 | 630 | 3260 | 2570 | 
19 | COc1ncc(-c2ccc3nc(NC(=O)NCCN4CCCC4)nn3c2)cc1NS(=O)(=O)c1ccc(F)cc1 | 230 | 380 | 1120 | 960 | 
